Measurements published in ChEMBL document CHEMBL2176997, “Salicylanilide inhibitors of Toxoplasma gondii” (J Med Chem, 2012).
Values after ≈ are worked out from the molar mass of the structure shown. Active and inactive are the calls of the source. The rule behind the calls is not given here.

Assays:
Toxoplasma gondii [1] = test: Antiapicomplexan activity against Toxoplasma gondii RH tachyzoites infected in HFF cells assessed as [3H]-uracil incorporation after 24 hrs by scintillation luminescence counter; format: functional
How it was run: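 Confluent HFF monolayers in IMDM-C (10% FBS) infected with 3,500 needle-released tachyzoites per well. Compounds from 10 mM DMSO stocks, diluted in medium (final DMSO ≤0.1%), were added 1 h after infection, with 0.1% DMSO as vehicle control. [3H]-uracil (25 µL of 0.1 mCi/mL) was added 24 h before harvest onto glass-fibre filters and counted by scintillation. Cultures were kept at 33°C or 37°C, 5% CO2.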

Toxoplasma gondii [2] = test: Antiapicomplexan activity against Toxoplasma gondii THdhxgTRP tachyzoites harboring insertional mutation assessed as growth inhibition after 6 weeks; format: functional, organism-based
Plasmodium falciparum [3] = test: Selectivity ratio of IC50 for chloroquine-resistant Plasmodium falciparum TM91-C235 to IC50 for chloroquine-sensitive Plasmodium falciparum D6; format: functional
Plasmodium falciparum [4] = test: Antiapicomplexan activity against chloroquine-resistant Plasmodium falciparum TM91-C235 assessed as growth inhibition after 72 hrs by MSF assay; format: functional, organism-based; conditions: TM91-C235, 72 h
How it was run: (§1)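 P. falciparum D6 or TM91-C235, late-ring/early-trophozoite stage, cultured at 0.3% parasitemia and 2% hematocrit on predosed plates. Twelve two-fold dilutions spanned 0.5–10000 ng/ml final, in quadruplicate, with chloroquine control. Incubation 72 h at 37°C under 5% CO2/5% O2/90% N2. Lysis buffer with SYBR Green I (10x final) was added, then 24 h dark at room temperature. IC50 from fluorescence by sigmoidal variable-slope regression.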

Plasmodium falciparum [5] = test: Antiapicomplexan activity against chloroquine-sensitive Plasmodium falciparum D6 assessed as growth inhibition after 72 hrs by MSF assay; format: functional, organism-based; conditions: D6, 72 h; how it was run: as §1
Toxoplasma gondii [6] = test: Antiapicomplexan activity against Toxoplasma gondii RH tachyzoites expressing yellow fluorescent protein infected in HFF cells assessed as parasite growth inhibition at 1 uM administered for 25 days followed by compound wash out; format: functional, organism-based
Toxoplasma gondii [7] = test: Parasitostatic activity against Toxoplasma gondii RH tachyzoites expressing yellow fluorescent protein infected in HFF cells at 1 uM administered for 10 days followed by compound wash out measured on day 17; format: functional, organism-based
How it was run: (§2)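 RH-YFP tachyzoites grown in HFF cells were exposed to 1 µM compound under set schedules: 4 days of treatment then removal, or 10 days of treatment then removal. Parasite burden was followed over time as YFP fluorescence (excitation 514 nm, emission 540 nm, bottom read) and compared with untreated infected controls.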

Toxoplasma gondii [8] = test: Parasitostatic activity against Toxoplasma gondii RH tachyzoites expressing yellow fluorescent protein infected in HFF cells at 1 uM administered for 4 days followed by compound wash out measured on day 11 relative to untreated control; format: functional, organism-based; how it was run: as §2
HFF = test: Cytotoxicity against HFF cells assessed as survival by WST1 assay; format: cell-based; conditions: human
How it was run: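 Confluent HFF cells were treated with compounds at the concentrations used in the challenge assays. On the final day WST-1 reagent was added, followed by 1 h incubation in the dark at 37°C and absorbance reading at 420 nm.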

Toxoplasma gondii [9] = test: Antiapicomplexan activity against Toxoplasma gondii RH tachyzoites expressing yellow fluorescent protein infected in HFF cells after 72 hrs by fluorescence assay; format: functional, organism-based
How it was run: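 Confluent HFF monolayers in IMDM-C (10% FBS) infected with 3,500 RH-YFP tachyzoites per well. Compounds were added 1 h later from 10 mM DMSO stocks, final DMSO ≤0.1%. Pyrimethamine/sulfadiazine and 0.1% DMSO served as controls. After 72 h YFP fluorescence was read (ex 514, em 540 nm, bottom optics), giving MIC50/MIC90 ranges. Plates held at 33°C or 37°C, 5% CO2.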

Toxoplasma gondii [10] = test: Parasitocidal activity against Toxoplasma gondii RH tachyzoites expressing yellow fluorescent protein infected in HFF cells assessed as parasite growth inhibition at 1 uM administered for 25 days followed by compound wash out; format: functional, organism-based
How it was run: (§3)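 RH-YFP tachyzoites in HFF cells given compound at 1 μM under one of four regimens: 4 days then removal; 10 days then removal; refreshed at day 4 and removed at day 10; or maintained throughout. Parasite growth was followed as YFP fluorescence over time.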

Toxoplasma gondii [11] = test: Parasitocidal activity against Toxoplasma gondii RH tachyzoites expressing yellow fluorescent protein infected in HFF cells at 1 uM administered for 10 days followed by compound wash out measured after 11 to 25 days; format: functional, organism-based; how it was run: as §3
Toxoplasma gondii [12] = test: Parasitocidal activity against Toxoplasma gondii RH tachyzoites expressing yellow fluorescent protein infected in HFF cells at 1 uM administered for 4 days followed by compound refreshment on day 4 and compound wash out on day 10 measured after 11 to 25 days; format: functional, organism-based; how it was run: as §3
Toxoplasma gondii [13] = test: Parasitocidal activity against Toxoplasma gondii RH tachyzoites expressing yellow fluorescent protein infected in HFF cells at 1 uM administered for 4 days followed by compound wash out measured after 11 to 25 days; format: functional, organism-based; how it was run: as §3
Toxoplasma gondii [14] = test: Antiapicomplexan activity against Toxoplasma gondii ME49 oocysts infected in HLA B07 transgenic mouse assessed as increase in survival at 25 to 100 mg/kg, po; format: functional, organism-based
How it was run: (§4)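 Female B7 mice (~25 g), 5 per group, given 100 ME49 or TgGoatUS4 oocysts by oral gavage, plus 100 mg/kg (2.5 mg/mL) or 25 mg/kg ([…]) of test compound as 1.0 mL oral-gavage suspension. Vehicle DMSO 1.0%/PEG 400 5.0%/0.5% CMC 94.0%. Infected untreated and drug-only groups included. Mice observed daily and day of death recorded. Impression smears examined for tachyzoites.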

Mus musculus = test: Toxicity in HLA B07 transgenic mouse assessed as survival at 25 to 100 mg/kg, po administered for 9 days measured after day 10; format: organism-based; design: dose 25-100 mg/kg, route oral; conditions: in vivo, 216 h
Toxoplasma gondii [15] = test: Antiapicomplexan activity against Toxoplasma gondii TgGoatUS4 oocysts infected in HLA B07 transgenic mouse assessed as increase in survival at 25 to 100 mg/kg, po; format: functional, organism-based; how it was run: as §4

SMILES	MIC50 (Toxoplasma gondii [1]) [µM]	MIC90 (Toxoplasma gondii [1]) [µM]	further results
Nc1ccc(NC(=O)c2cc(Cl)ccc2O)c(Cl)c1	> 1	> 1	
Cc1cc(C)cc(NC(=O)c2cc(Cl)ccc2O)c1	> 1	> 1	
CCOc1cccc(NC(=O)c2cc(Cl)ccc2O)c1	> 1	> 1	
COc1ccc(C)c(NC(=O)c2cc(Cl)ccc2O)c1	> 1	> 1	
COc1ccc(F)cc1C(=O)Nc1ccc([N+](=O)[O-])cc1Cl	> 1	> 1	
COc1ccc(F)cc1C(=O)Nc1ccc([N+](=O)[O-])cc1F	> 1	> 1	
COc1ccc(NC(=O)c2cc(Cl)ccc2O)c(OC)c1OC	> 1	> 1	
Cc1ccc(O)c(C(=O)Nc2ccc([N+](=O)[O-])cc2Cl)c1	0.25 (≈ 0.0767 µg/mL)	0.25 (≈ 0.0767 µg/mL)	
CC(C)(C)c1cccc(NC(=O)c2cc(Cl)ccc2O)c1	0.008 (≈ 0.00243 µg/mL)	0.016 (≈ 0.00486 µg/mL)	growth inhibition (GI) (Toxoplasma gondii [2]): Active; Ratio IC50 (Plasmodium falciparum [3]): 2; IC50 (Plasmodium falciparum [4]): > 6.5 µM; IC50 (Plasmodium falciparum [5]): 3.1 µM; growth inhibition (GI) (Toxoplasma gondii [6]): Active; Activity (Toxoplasma gondii [7]): inactive; Activity (Toxoplasma gondii [8]): inactive; Activity (HFF): > 1000 nM; IC50 (Toxoplasma gondii [9]): 0.008 µM; IC90 (Toxoplasma gondii [9]): 0.016 µM
COc1ccc(NC(=O)c2cc(Cl)ccc2O)cc1OC	> 1	> 1	
C#Cc1cc(NC(=O)c2cc(Cl)ccc2O)ccc1F	> 1	> 1	
C=Cc1cccc(NC(=O)c2cc(Cl)ccc2O)c1	0.25 (≈ 0.0684 µg/mL)	0.75 (≈ 0.205 µg/mL)	
O=C(Nc1cccc(Cc2ccccc2)c1)c1cc(Cl)ccc1O	0.75 (≈ 0.253 µg/mL)	0.75 (≈ 0.253 µg/mL)	
O=C(Oc1ccc(Cl)cc1C(=O)Nc1ccc([N+](=O)[O-])cc1Cl)c1ccccc1	0.061 (≈ 0.0263 µg/mL)	0.125 (≈ 0.0539 µg/mL)	growth inhibition (GI) (Toxoplasma gondii [2]): Active; IC50 (Plasmodium falciparum [4]): 0.69 µM; IC50 (Plasmodium falciparum [5]): 0.77 µM; Activity (Toxoplasma gondii [10]): Active; Activity (Toxoplasma gondii [11]): Active; Activity (Toxoplasma gondii [12]): Active; Activity (Toxoplasma gondii [13]): Active; Activity (HFF): > 1000 nM; IC50 (Toxoplasma gondii [9]): 0.061 µM; IC90 (Toxoplasma gondii [9]): 0.125 µM
O=C(Nc1cc(F)cc(F)c1)c1cc(Cl)ccc1O	> 1	> 1	
O=C(Nc1ccc(Cl)cc1F)c1cc(Cl)ccc1O	> 1	0.5 (≈ 0.15 µg/mL)	
O=C(Nc1cccc(C(F)(F)F)c1)c1cc(Cl)ccc1O	0.25 (≈ 0.0789 µg/mL)	0.25 (≈ 0.0789 µg/mL)	
CN(CC(=O)NN)C(=O)Oc1ccc(Cl)cc1C(=O)Nc1ccc([N+](=O)[O-])cc1Cl.Cl	0.016	0.125	Activity (Toxoplasma gondii [14]): Active; Activity (Mus musculus): Non-toxic; IC50 (Plasmodium falciparum [4]): 2.7 µM; Activity (Toxoplasma gondii [11]): Active; Activity (Toxoplasma gondii [12]): Active; Activity (HFF): > 1000 nM; IC50 (Toxoplasma gondii [9]): 0.016 µM; IC90 (Toxoplasma gondii [9]): 0.125 µM
O=C(Nc1ccc([N+](=O)[O-])cc1Cl)c1ccccc1O	> 1	> 1	
CCc1cccc(NC(=O)c2cc(Cl)ccc2O)c1	0.25 (≈ 0.0689 µg/mL)	0.5 (≈ 0.138 µg/mL)	
O=c1[nH]c(=O)c2nc[nH]c2[nH]1			growth inhibition (GI) (Toxoplasma gondii [2]): Active

SMILES	MIC50 (Toxoplasma gondii [1]) [µM]	MIC90 (Toxoplasma gondii [1]) [µM]	further results
O=C(Nc1ccc([N+](=O)[O-])cc1Cl)c1cc(Cl)ccc1OC(=O)N1CCOCC1	> 1	> 1	
N#Cc1ccc(Cl)c(NC(=O)c2cc(Cl)ccc2O)c1	0.5 (≈ 0.154 µg/mL)	0.75 (≈ 0.23 µg/mL)	
COc1c(C)c2c(c(O)c1C/C=C(\C)CCC(=O)O)C(=O)OC2			growth inhibition (GI) (Toxoplasma gondii [2]): Active
CN1CCN(C(=O)Oc2ccc(Cl)cc2C(=O)Nc2ccc([N+](=O)[O-])cc2Cl)CC1	0.5 (≈ 0.227 µg/mL)	0.75 (≈ 0.34 µg/mL)	
Cc1cccc(NC(=O)c2cc(Cl)ccc2O)c1	> 1	> 1	
O=C(Nc1cccc(Br)c1)c1cc(Cl)ccc1O	0.5 (≈ 0.163 µg/mL)	0.75 (≈ 0.245 µg/mL)	
O=C(Nc1cccc(OC(C(F)(F)F)C(F)(F)F)c1)c1cc(Cl)ccc1O	> 1	> 1	
O=C(Nc1cc(C(F)(F)F)cc(C(F)(F)F)c1)c1cc(Cl)ccc1O [IMD-0354]	0.016 (≈ 0.00614 µg/mL)	0.125 (≈ 0.048 µg/mL)	growth inhibition (GI) (Toxoplasma gondii [2]): Active; IC50 (Plasmodium falciparum [4]): 1.3 µM; IC50 (Plasmodium falciparum [5]): 1.4 µM; Activity (Toxoplasma gondii [10]): Active; Activity (Toxoplasma gondii [11]): Active; Activity (Toxoplasma gondii [12]): Active; Activity (Toxoplasma gondii [13]): Active; Activity (HFF): > 1000 nM; IC50 (Toxoplasma gondii [9]): 0.016 µM; IC90 (Toxoplasma gondii [9]): 0.125 µM
CCOc1cccc(NC(=O)c2cc(F)ccc2O)c1	> 1	> 1	
CC(C)Oc1cccc(NC(=O)c2cc(Cl)ccc2O)c1	> 1	> 1	
O=C(Nc1cccc(Cl)c1)c1cc(I)cc(I)c1O	> 1	> 1	
C#Cc1cccc(NC(=O)c2cc(Cl)ccc2O)c1	> 1	> 1	
O=C(Nc1cc(Cl)cc(Cl)c1)c1cc(Cl)ccc1O	0.25 (≈ 0.0791 µg/mL)	0.25 (≈ 0.0791 µg/mL)	
O=C(Nc1cccc(Oc2ccccc2)c1)c1cc(Cl)ccc1O	> 1	> 1	
COC(=O)[C@@H]1CCCN1C(=O)Oc1ccc(Cl)cc1C(=O)Nc1ccc([N+](=O)[O-])cc1Cl	> 1	> 1	
N#Cc1cccc(NC(=O)c2cc(Cl)ccc2O)c1	> 1	> 1	
O=C(Nc1ccc([N+](=O)[O-])cc1Cl)c1cc(Cl)ccc1O [NICLOSAMIDE]	0.2 (≈ 0.0654 µg/mL)	0.2 (≈ 0.0654 µg/mL)	
O=C(Nc1ccc2c(c1)OCCO2)c1cc(Cl)ccc1O	> 1	> 1	
CN(CC(=O)NN)C(=O)Oc1ccc(Cl)cc1C(=O)Nc1cc(C(F)(F)F)cc(C(F)(F)F)c1.Cl	0.125	0.125	growth inhibition (GI) (Toxoplasma gondii [2]): Active; Activity (Toxoplasma gondii [15]): Active; Activity (Mus musculus): Non-toxic; Activity (HFF): > 1000 nM; IC50 (Toxoplasma gondii [9]): 0.125 µM; IC90 (Toxoplasma gondii [9]): 0.125 µM
O=C(Nc1cccc(F)c1)c1cc(Cl)ccc1O	0.5 (≈ 0.133 µg/mL)	0.75 (≈ 0.199 µg/mL)	
